Published values gathered from unrelated publications.
Protocols differ between the studies behind these lines. In brackets after ≈: the same amount, converted by molar mass.

COc1ccc(NC(=O)c2ccc(COC(Cn3ccnc3)c3ccc(Cl)cc3Cl)cc2)cc1 (centres unmarked) gave an MIC80 of 0.125 mg/L (≈ 0.252 µM) (Nakaseomyces glabratus; microbial growth, broth dilution).
COc1cc(C2=CCCc3c2ccc(OC)c3OCc2cnc([N+](=O)[O-])n2C)cc(OC)c1OC has an IC50 of > 20 µM (tubulin polymerisation, inhibitor; 20 min).
CC(C)(C)c1cc(NC(=O)Nc2ccc(-c3cn4c(n3)sc3cc(OCCN5CCOCC5)ccc34)cc2)no1 has a GI50 of > 10 µM (HCC827; cell growth or viability; 72 h).
With COc1cc(C2=CCCCc3c2ccc(OC)c3OCc2cnc([N+](=O)[O-])n2C)cc(OC)c1OC the IC50 was > 20 µM (tubulin polymerisation, inhibitor; 20 min).
CCCCC(=O)Nc1ccc(-c2ccc3ncn(CCC(C)C)c(=O)c3c2)cn1 has an IC50 of 0.55 µM (HCC827; cell growth or viability, CCK-8; 72 h).
With Clc1ccc(COC(Cn2ccnc2)c2ccc(Cl)cc2Cl)c(Cl)c1 (centres unmarked) the MIC80 was 0.125 mg/L (≈ 0.3 µM) (Nakaseomyces glabratus; microbial growth, broth dilution).
With CCc1nc(C(N)=O)c(Nc2ccc(N3CCC(N4CCN(C)CC4)CC3)c(OC)c2)nc1NC1CCOCC1 the GI50 was 0.283 µM (HCC827; cell growth or viability; 72 h).
The IC50 of CCCCn1cnc2ccc(-c3ccc(NC(=O)NCc4ccccc4)nc3)cc2c1=O is reported as 0.32 µM (HCC827; cell growth or viability, CCK-8; 72 h).
The MIC80 of O=C(Nc1cccc2ccccc12)c1ccc(COC(Cn2ccnc2)c2ccc(Cl)cc2Cl)cc1 (centres unmarked) is reported as 8 mg/L (≈ 15.5 µM) (Nakaseomyces glabratus; microbial growth, broth dilution).
Cc1nc(Nc2ncc(C(=O)Nc3c(C)cccc3Cl)s2)cc(N2CC[C@H](O)C2)n1 has an inhibition of 75% (Daudi; cell growth or viability, ATP luminescence; 10 µM, 72 h).
For COc1cc(C2=CCCc3c2ccc(OC)c3OC(C)c2ccc([N+](=O)[O-])s2)cc(OC)c1OC (centres unmarked), the IC50 was > 20 µM (tubulin polymerisation, inhibitor; 20 min).
Cc1n[nH]c2ccc3nc(-c4ccc(C(=O)NCCN(C)C)cc4)c4c(c3c12)CCCCC4 has a GI50 of 7.12 µM (HCC827; cell growth or viability; 72 h).
O=C(Nc1cccc(Cl)c1)c1ccc(COC(Cn2ccnc2)c2ccc(Cl)cc2Cl)cc1 (centres unmarked) has an MIC80 of 0.25 mg/L (≈ 0.499 µM) (Nakaseomyces glabratus; microbial growth, broth dilution).
COc1cc(C2=CCCCc3c2ccc(OC)c3OC(C)c2cnc([N+](=O)[O-])n2C)cc(OC)c1OC (centres unmarked) has an IC50 of > 20 µM (tubulin polymerisation, inhibitor; 20 min).
